# From ChEMBL document CHEMBL4689842, “EUbOPEN Chemogenomics Library wave 1” (2021)
# System: HEK-293T
# Test: Multiplex assay against HEK293T;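 for Population Tubulin-Different-Phenotype (%): share of the cells with healthy nuclei that show this phenotype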
# Format: toxicity, cell-based
# Conditions: human
# How it was run: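 Four dyes were applied at seeding to live cells: Hoechst33342, BioTracker Green Microtubule Cytoskeleton Dye, MitoTracker Red and Annexin V Alexa Fluor 680. Imaging after compound addition used a CQ1 microscope at 37°C and 5% CO2. CellPathfinder machine-learning gating then sorted cells into Hoechst high-intensity objects or normal cells, normal cells into healthy, pyknosed or fragmented nuclei, and pyknosed cells into mitotic or apoptotic, with tubulin, mitochondrial-mass and membrane-permeability phenotypes given as per cents of healthy-nucleus cells.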
# [1] = 12 h, 1 µM, compound concentration 1 uM, replicate 1
# [2] = 12 h, 1 µM, compound concentration 1 uM, replicate 2
# [3] = 12 h, 10 µM, compound concentration 10 uM, replicate 1
# [4] = 12 h, 10 µM, compound concentration 10 uM, replicate 2
# [5] = 24 h, 1 µM, compound concentration 1 uM, replicate 1
# [6] = 24 h, 1 µM, compound concentration 1 uM, replicate 2
# [7] = 24 h, 10 µM, compound concentration 10 uM, replicate 1
# [8] = 24 h, 10 µM, compound concentration 10 uM, replicate 2
compound,measurement,setting,value
CCOc1cc2ncc(C#N)c(Nc3ccc(OCc4cccc(F)c4)c(Cl)c3)c2cc1NC(=O)/C=C/CN(C)C [HKI-357],Population Apoptotic (%),[1],18%
same,Population Fragmented Nuclei (%),[1],19%
same,Population Healthy Nuclei (%),[1],59%
same,Population Hoechst High Intensity Objects (%),[1],13%
same,Population Membrane Permeable-Phenotype (%),[1],4%
same,Population Mitochondria Different-Phenotype (%),[1],8%
same,Population Mitotic Cells (%),[1],81%
same,Population Normal (%),[1],86%
same,Population Pyknosed Nuclei (%),[1],21%
same,Population Tubulin-Different-Phenotype (%),[1],4%
same,Total Cell Count,[1],555
same,Population Apoptotic (%),[2],10%
same,Population Fragmented Nuclei (%),[2],7%
same,Population Healthy Nuclei (%),[2],87%
same,Population Hoechst High Intensity Objects (%),[2],1%
same,Population Membrane Permeable-Phenotype (%),[2],1%
same,Population Mitochondria Different-Phenotype (%),[2],10%
same,Population Mitotic Cells (%),[2],89%
same,Population Normal (%),[2],98%
same,Population Pyknosed Nuclei (%),[2],5%
same,Population Tubulin-Different-Phenotype (%),[2],7%
same,Total Cell Count,[2],1619
same,Population Apoptotic (%),[3],31%
same,Population Fragmented Nuclei (%),[3],13%
same,Population Healthy Nuclei (%),[3],50%
same,Population Hoechst High Intensity Objects (%),[3],10%
same,Population Membrane Permeable-Phenotype (%),[3],19%
same,Population Mitochondria Different-Phenotype (%),[3],16%
same,Population Mitotic Cells (%),[3],68%
same,Population Normal (%),[3],89%
same,Population Pyknosed Nuclei (%),[3],35%
same,Population Tubulin-Different-Phenotype (%),[3],61%
same,Total Cell Count,[3],591
same,Population Apoptotic (%),[4],14%
same,Population Fragmented Nuclei (%),[4],3%
same,Population Healthy Nuclei (%),[4],83%
same,Population Hoechst High Intensity Objects (%),[4],2%
same,Population Membrane Permeable-Phenotype (%),[4],11%
same,Population Mitochondria Different-Phenotype (%),[4],23%
same,Population Mitotic Cells (%),[4],85%
same,Population Normal (%),[4],97%
same,Population Pyknosed Nuclei (%),[4],12%
same,Population Tubulin-Different-Phenotype (%),[4],78%
same,Total Cell Count,[4],1328
same,Population Apoptotic (%),[5],31%
same,Population Fragmented Nuclei (%),[5],14%
same,Population Healthy Nuclei (%),[5],74%
same,Population Hoechst High Intensity Objects (%),[5],8%
same,Population Membrane Permeable-Phenotype (%),[5],7%
same,Population Mitochondria Different-Phenotype (%),[5],5%
same,Population Mitotic Cells (%),[5],68%
same,Population Normal (%),[5],91%
same,Population Pyknosed Nuclei (%),[5],11%
same,Population Tubulin-Different-Phenotype (%),[5],9%
same,Total Cell Count,[5],612
same,Population Apoptotic (%),[6],4%
same,Population Fragmented Nuclei (%),[6],26%
same,Population Healthy Nuclei (%),[6],71%
same,Population Hoechst High Intensity Objects (%),[6],2%
same,Population Membrane Permeable-Phenotype (%),[6],4%
same,Population Mitochondria Different-Phenotype (%),[6],2%
same,Population Mitotic Cells (%),[6],96%
same,Population Normal (%),[6],97%
same,Population Pyknosed Nuclei (%),[6],1%
same,Population Tubulin-Different-Phenotype (%),[6],8%
same,Total Cell Count,[6],2811
same,Population Apoptotic (%),[7],28%
same,Population Fragmented Nuclei (%),[7],12%
same,Population Healthy Nuclei (%),[7],59%
same,Population Hoechst High Intensity Objects (%),[7],8%
same,Population Membrane Permeable-Phenotype (%),[7],10%
same,Population Mitochondria Different-Phenotype (%),[7],17%
same,Population Mitotic Cells (%),[7],71%
same,Population Normal (%),[7],91%
same,Population Pyknosed Nuclei (%),[7],28%
same,Population Tubulin-Different-Phenotype (%),[7],72%
same,Total Cell Count,[7],592
same,Population Apoptotic (%),[8],11%
same,Population Fragmented Nuclei (%),[8],11%
same,Population Healthy Nuclei (%),[8],81%
same,Population Hoechst High Intensity Objects (%),[8],3%
same,Population Membrane Permeable-Phenotype (%),[8],12%
same,Population Mitochondria Different-Phenotype (%),[8],9%
same,Population Mitotic Cells (%),[8],88%
same,Population Normal (%),[8],96%
same,Population Pyknosed Nuclei (%),[8],6%
same,Population Tubulin-Different-Phenotype (%),[8],70%
same,Total Cell Count,[8],1894
